This assay deals with T1, OR1A1 (Homo sapiens) (UniProt Q9P1Q5).
T1 sequence (whole entry): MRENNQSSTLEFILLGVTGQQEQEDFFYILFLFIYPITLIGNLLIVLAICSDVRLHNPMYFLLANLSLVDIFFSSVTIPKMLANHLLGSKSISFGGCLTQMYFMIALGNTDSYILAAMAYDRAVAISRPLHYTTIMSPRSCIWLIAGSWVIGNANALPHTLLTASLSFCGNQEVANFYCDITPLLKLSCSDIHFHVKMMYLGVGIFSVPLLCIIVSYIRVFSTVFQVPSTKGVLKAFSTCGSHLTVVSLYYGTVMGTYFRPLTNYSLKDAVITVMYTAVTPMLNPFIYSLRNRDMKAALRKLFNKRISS
The settings on record: stereoisomer not certain. The essentials: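 Transient luciferase assays in mammalian cell lines were common, though methods varied by source. The values come from published papers and their supplementary material, with extra details from the original authors when needed. Responsive refers to a measured signal the original authors judged statistically different from baseline, and non-responsive (inactive) to the remainder.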
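Also: active if original authors judged signal statistically different from baseline.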

Consider `CCOC(=O)C=Cc1ccccc1`, for which the “odorant receptor agonist call” value was “inactive”.

As to `CC(=O)c1ccccc1N`, the “odorant receptor agonist call” value is “inactive”.

For the molecule `CCCCCC(=O)OCC`, the “odorant receptor agonist call” value is “active”.

With `CCCCCC(=O)CC`, the “odorant receptor agonist call” value was “active”.

For `CCCCCCCC=CC=CC=O`, the “odorant receptor agonist call” value is “inactive”.
